Experimental data: ChEMBL document CHEMBL1126276, “Synthesis and antimalarial properties of 1-imino derivatives of 7-chloro-3-substituted-3,4-dihydro-1,9(2H,10H)-acridinediones and related structures” (J Med Chem, 1992)

How the values were obtained:
Plasmodium berghei [1] = experiment: (§1) Antimalarial activity in Plasmodium berghei infected mice (Mus musculus) after 40 mg/kg subcutaneous dose; format: functional
Procedure, shortened: (§2)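 […] in mice infected with a normal drug-sensitive P. berghei strain. Compound dissolved or suspended in sesame or peanut oil, given as a single subcutaneous dose 72 h postinfection.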

Plasmodium berghei [2] = experiment: (§3) Antimalarial activity in Plasmodium berghei infected mice (Mus musculus) after 80 mg/kg subcutaneous dose; format: functional; procedure, shortened: as §2
Plasmodium berghei [3] = experiment: Antimalarial activity in Plasmodium berghei infected mice (Mus musculus) after subcutaneous 640 mg/kg dose; format: functional
Procedure, shortened: (§4)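 Normal drug-sensitive P. berghei strain in mice. Compound dissolved or suspended in sesame or peanut oil, given parenterally as a single subcutaneous dose 72 h postinfection.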

Plasmodium berghei [4] = experiment: Antimalarial activity in Plasmodium berghei infected mice (Mus musculus) after 320 mg/kg subcutaneous dose; format: functional; procedure, shortened: as §2
Plasmodium berghei [5] = experiment: Antimalarial activity in Plasmodium berghei infected mice (Mus musculus) after subcutaneous 160 mg/kg dose; format: functional; procedure, shortened: as §4
Plasmodium berghei [6] = experiment: Antimalarial activity was measured against mice (Mus musculus) infected with Plasmodium berghei by subcutaneous administration of 640 mg/kg dose; format: organism-based; design: dose 640 mg/kg, route subcutaneous; details: in vivo, sc; procedure, shortened: as §2
Plasmodium berghei [7] = experiment: Antimalarial activity in Plasmodium berghei infected mice (Mus musculus) after subcutaneous 320 mg/kg dose; format: functional; procedure, shortened: as §4
Plasmodium berghei [8] = experiment: as §3; format: functional; procedure, shortened: as §4; remark: listed apart in the source
Plasmodium berghei [9] = experiment: Antimalarial activity in Plasmodium berghei infected mice (Mus musculus) after 160 mg/kg subcutaneous dose; format: functional; procedure, shortened: as §2
Plasmodium berghei [10] = experiment: (§5) Antimalarial activity in Plasmodium berghei infected mice (Mus musculus) after 20 mg/kg subcutaneous dose; format: functional; procedure, shortened: as §2
Plasmodium berghei [11] = experiment: Antimalarial activity Plasmodium berghei infected mice (Mus musculus) after 640 mg/kg subcutaneous dose; format: functional; procedure, shortened: as §2
Plasmodium berghei [12] = experiment: as §1; format: functional; procedure, shortened: as §4; remark: listed apart in the source
Plasmodium berghei [13] = experiment: as §5; format: functional; procedure, shortened: as §4; remark: listed apart in the source

| Structure (SMILES) | Delta mean survival time (Plasmodium berghei [1]) | Delta mean survival time (Plasmodium berghei [2]) | No. of cured mice (Plasmodium berghei [3]) | Delta mean survival time (Plasmodium berghei [4]) | No. of cured mice (Plasmodium berghei [5]) | No. of toxic deaths (Plasmodium berghei [6]) | No. of cured mice (Plasmodium berghei [7]) | No. of cured mice (Plasmodium berghei [8]) | Delta mean survival time (Plasmodium berghei [9]) | Delta mean survival time (Plasmodium berghei [10]) | Delta mean survival time (Plasmodium berghei [11]) | No. of cured mice (Plasmodium berghei [12]) | No. of cured mice (Plasmodium berghei [13]) | Delta mean survival time (Plasmodium berghei [1]; 40 mg/kg) | Delta mean survival time (Plasmodium berghei [2]; 80 mg/kg) | No. of cured mice (Plasmodium berghei [12]; 40 mg/kg) | Delta mean survival time (Plasmodium berghei [10]; 20 mg/kg) |
| --- | --- | --- | --- | --- | --- | --- | --- | --- | --- | --- | --- | --- | --- | --- | --- | --- | --- |
| CSc1ccc(C2C/C(=N\CCCN(C)C)c3c(nc4ccc(Cl)cc4c3O)C2)cc1 (stereo unspecified) | 3.4 | 4 | 4 | 12.8 | 1 | 1 | 3 | 1 | 9.8 | 2.8 | – | – | – | – | – | – | – |
| CN(C)CCC/N=C1\CC2(CCCCC2)Cc2nc3ccc(Cl)cc3c(O)c21 | 0.6 | – | – | – | – | 1 | – | – | 0 | – | 0.4 | – | – | – | – | – | – |
| CCN(CC)CC(C)(C)C/N=C1\CC(c2ccc(Cl)c(Cl)c2)Cc2c1c(=O)c1cc(Cl)ccc1n2O (stereo unspecified) | 9.6 | 10.3 | 5 | 13.6 | 4 | – | 4 | 2 | 14.6 | 4 | – | 1 | – | – | – | – | – |
| COc1cc(C2C/C(=N\CCCN3CCCCC3)c3c(n(O)c4ccc(Cl)cc4c3=O)C2)cc(OC)c1OC (stereo unspecified) | 0.3 | – | – | – | – | 1 | – | – | 1.4 | – | 4.5 | – | – | – | – | – | – |
| N=C1CC(c2ccc(C(F)(F)F)cc2)Cc2nc3ccc(Cl)cc3c(O)c21 (stereo unspecified) | – | – | 5 | – | 5 | – | 5 | 5 | – | 11.2 | – | 5 | 1 | – | – | – | – |
| CC1C(=O)c2c(n(O)c3ccc(Cl)cc3c2=O)CC1c1ccc(Cl)cc1Cl (stereo unspecified) | – | – | 5 | – | 5 | – | 5 | 5 | – | 10.7 | – | 5 | 2 | – | – | – | – |
| CCCCCCC/N=C1\CC(c2ccc(C(F)(F)F)cc2)Cc2c1c(=O)c1cc(Cl)ccc1n2O (stereo unspecified) | 4.3 | – | 4 | 14.7 | 5 | 1 | 3 | 5 | – | – | – | – | – | – | – | – | – |
| CC1/C(=N\CCCN(C)C)c2c(nc3ccc(Cl)cc3c2O)CC1c1ccc(Cl)c(Cl)c1 (stereo in doubt) | – | – | 4 | – | – | 1 | – | – | – | – | – | – | – | 21 | 10.7 | 4 | 7.8 |
| CN(C)CCC/N=C1/c2c([nH]c3ccc(Cl)cc3c2=O)CC(c2ccc(Cl)c(Cl)c2)C1Cc1ccccc1 (stereo unspecified) | 0.5 | 0.7 | – | 7.7 | – | 5 | – | – | 6.1 | -0.1 | – | – | – | – | – | – | – |
| O=C1CC(c2ccc(C(F)(F)F)cc2)Cc2nc3ccc(Cl)cc3c(O)c21 (stereo unspecified) | 9.9 | 9.4 | 5 | – | 5 | – | 5 | 4 | – | 8.9 | – | 2 | 1 | – | – | – | – |
| CC(C)CN(CC/N=C1\CC(c2ccc(Cl)c(Cl)c2)Cc2c1c(=O)c1cc(Cl)ccc1n2O)CC(C)C (stereo unspecified) | 5.3 | 6.3 | 5 | 13 | 2 | – | 1 | 1 | 9.7 | 3.6 | – | 1 | – | – | – | – | – |
| OCCNCC/N=C1\CC(c2ccc(Cl)cc2Cl)Cc2nc3ccc(Cl)cc3c(O)c21 (stereo unspecified) | – | – | 5 | – | 5 | – | 5 | 5 | – | – | – | 5 | 5 | – | – | – | – |
| O=c1c2c(n(O)c3ccc(Cl)cc13)CC(c1ccc(C(F)(F)F)cc1)C/C2=N\CCCN1CCCCC1 (stereo unspecified) | 10 | 12 | 1 | – | 5 | 4 | 5 | 3 | – | 8.5 | – | 3 | – | – | – | – | – |
| CCN(CC)CCCC(C)/N=C1\CC(c2ccc(Cl)cc2Cl)Cc2nc3ccc(Cl)cc3c(O)c21 (stereo unspecified) | 13.7 | – | 5 | – | 5 | – | 5 | 5 | – | 10.2 | – | 4 | 3 | – | – | – | – |
| CCN(CC)CC(C)(C)C/N=C1\CC(c2ccc(Cl)cc2Cl)Cc2nc3ccc(Cl)cc3c(O)c21 (stereo unspecified) | 13.7 | – | 5 | – | 5 | – | 5 | 5 | – | 12.7 | – | 4 | 3 | – | – | – | – |
| O=C1CC(c2ccc(Cl)cc2Cl)Cc2c1c(=O)c1cc(Cl)ccc1n2O (stereo unspecified) | – | – | 5 | – | 5 | – | 5 | 5 | – | 1.9 | – | 5 | 2 | – | – | – | – |
| CCN(CC)CCCC/N=C1\CC(c2ccc(C(F)(F)F)cc2)Cc2nc3ccc(Cl)cc3c(O)c21 (stereo unspecified) | 13.6 | – | 5 | – | 5 | – | 5 | 5 | – | 18.6 | – | 4 | 2 | – | – | – | – |
| O=C1CC(c2ccc(C(F)(F)F)cc2)Cc2c1c(=O)c1cc(Cl)ccc1n2Cc1ccccc1 (stereo unspecified) | 0.2 | – | – | – | – | 1 | – | – | 0 | – | 0.3 | – | – | – | – | – | – |
| COc1ccccc1C1CC(=O)c2c(n(O)c3ccc(Cl)cc3c2=O)C1 (stereo unspecified) | 2.2 | 1.8 | – | 2.2 | – | 3 | – | – | – | 0.8 | – | – | – | – | – | – | – |
| CN(C)CCC/N=C1\CC(c2ccc(C(F)(F)F)cc2)Cc2nc3ccc(I)cc3c(O)c21 (stereo unspecified) | 3 | – | 1 | – | 2 | 1 | – | – | 7.3 | – | 14 | – | – | – | – | – | – |
| CC1C(=O)c2c(n(O)c3ccc(Cl)cc3c2=O)CC1c1ccc(Cl)c(Cl)c1 (stereo unspecified) | 9.6 | – | 5 | – | 5 | – | 5 | 5 | – | 7.6 | – | 4 | 3 | – | – | – | – |
| O=c1c2c(n(O)c3ccc(Cl)cc13)CC(c1cccc(C(F)(F)F)c1)C/C2=N\CCN1CCCC1 (stereo unspecified) | 6.6 | 8 | 4 | – | 4 | 1 | 5 | – | 9.6 | – | – | – | – | – | – | – | – |
